The record followed here is ChEMBL document CHEMBL1131828, “Synthesis and biological evaluation of a new class of vaccine adjuvants: aminoalkyl glucosaminide 4-phosphates (AGPs)” (1999).

In brackets after ≈: the same amount, converted by molar mass.

Holding throughout (format): functional
The species named for assay [1] is Mus musculus. Kind of assay: Half-maximal response in vitro using peritoneal exudate cells from Propionibacterium acnes-primed mice. To be noted: read-out: ED50 (the source's name).
The species entered for another assay is Oryctolagus cuniculus. Briefly: Minimum pyrogenic dose was determined for Febrile response in a standard 3-rabbit USP pyrogen test by injecting compound in the marginal ear vein. An outline of the steps:
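Test article dissolved in EtOH, then diluted with D5W to the desired concentrations just before injection. The minimal pyrogenic dose is the dose at which the summed temperature rise over the three rabbits reaches at least 1.2 °C.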

The species named for assay [2] is Mus musculus. Kind of assay: Percent of cytotoxicity was determined for augment vaccine-induced CTL's against EG.7-ova target cells in two separate murine models. An outline of the steps: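 C57BL/6 (H-2b) mice, 6 per group, were immunized on days 0 and 14 with a 2.5% oil-water emulsion containing 25 µg ovalbumin plus test article. On day 21, spleens were tested for ovalbumin-specific CTL against 51Cr-labeled E.G7-ova target cells, an ovalbumin-transfected line. Read-out was percent specific lysis.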

For assay [3], the species on record is Mus musculus. Kind of assay: Ability to enhance antibody response to tetanus toxoid vaccine, IgG2b. Put shortly:
(§1)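 Mice were immunized with tetanus toxoid in an oil-water emulsion with test article, then boosted 21 days after the primary dose. Serum was taken 14 days after the second injection and assayed by ELISA. Values are test titers divided by the titer of controls given oil-water vehicle with tetanus toxoid only.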

Assay [4] is filed under the species Mus musculus. Briefly: Ability to enhance antibody response to tetanus toxoid vaccine, IgG1. An outline of the steps: as §1
The species named for assay [5] is Mus musculus. Kind of assay: Ability to enhance antibody response to tetanus toxoid vaccine, total Immunoglobulin (Ig). An outline of the steps:
as §1

For assay [6], the species on record is Mus musculus. Briefly: Ability to enhance antibody response to tetanus toxoid vaccine, IgG2a. Put shortly: as §1
For assay [7], the species on record is Homo sapiens. Briefly: Relative ex vivo induction of IL1-beta in human whole blood stimulated with 10 ug/mL. An outline of the steps:
(§2)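 Human whole blood was stimulated with sample, and cell-associated TNF-α and IL-1β were measured by sandwich ELISA. Relative induction below 0.05 was scored as not detected.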

Assay [8] is filed under the species Homo sapiens. Briefly: Relative ex vivo induction of TNF-alpha in human whole blood stimulated with 10 ug/mL. An outline of the steps:
as §2

`CCCCCCCCCCCCCC(=O)O[C@H](CCCCCCCCCCC)CC(=O)N[C@@H](CO)CO[C@@H]1OC(CO)[C@H](OP(=O)(O)O)C(OC(=O)C[C@@H](CCCCCCCCCCC)OC(=O)CCCCCCCCCCCCC)[C@@H]1NC(=O)C[C@@H](CCCCCCCCCCC)OC(=O)CCCCCCCCCCCCC` (some centres not stated): the EC50 in the assay filed under Mus musculus [1] was 0.15 µg/mL (≈ 0.0913 µM). In addition, in the assay filed under Oryctolagus cuniculus, the Dose is over 0.01 mg/kg. The Cytotoxicity in the assay filed under Mus musculus [2] was found to be 34%. Further, the Response in the assay listed under Mus musculus [3] turned out to be 2.4; in the assay filed under Mus musculus [4], 3.4; in the assay filed under Mus musculus [5] it was 4; in the assay filed under Mus musculus [6] it was 3.8.
With `CCCCCCCCCCCCCC(=O)O[C@H](CCCCCCCCCCC)CC(=O)N[C@H](CO)CO[C@@H]1OC(CO)[C@H](OP(=O)(O)O)C(OC(=O)C[C@@H](CCCCCCCCCCC)OC(=O)CCCCCCCCCCCCC)[C@@H]1NC(=O)C[C@@H](CCCCCCCCCCC)OC(=O)CCCCCCCCCCCCC` (some centres not stated), the EC50 in the assay listed under Mus musculus [1] is 0.009 µg/mL (≈ 0.00548 µM). In addition, the Dose in the assay filed under Oryctolagus cuniculus was 0.01 mg/kg. This molecule yielded a Cytotoxicity in the assay listed under Mus musculus [2] of 21%. Besides, the Response is 1.6 in the assay listed under Mus musculus [3], 2.2 in the assay filed under Mus musculus [4], 3.8 in the assay listed under Mus musculus [5] and 4.3 in the assay listed under Mus musculus [6]. The Cytokine induction in the assay listed under Homo sapiens [7] was 4.9; in the assay filed under Homo sapiens [8] it was 3.5.
As to `CCCCCCCCCCCCCCCC(=O)O[C@H](CCCCCCCCCCC)CC(=O)N[C@H]1[C@@H](O)[C@H](O)[C@H](CO[C@@H]2O[C@@H](CO)[C@@H](OP(=O)(O)O)[C@H](OC(=O)C[C@@H](CCCCCCCCCCC)OC(=O)CCCCCCCCCCCCC)[C@@H]2NC(=O)C[C@@H](CCCCCCCCCCC)OC(=O)CCCCCCCCCCC)O[C@H]1O`, in the assay filed under Mus musculus [1], the EC50 stood at 0.014 µg/mL (≈ 0.00809 µM). In the assay filed under Oryctolagus cuniculus, this molecule showed a Dose of 0.01 mg/kg. The molecule also had a Cytotoxicity in the assay listed under Mus musculus [2] of 31%. Further, the results for the Cytokine induction in the assay filed under Homo sapiens [7] and in the assay filed under Homo sapiens [8] were 0.7 and 1.2, respectively.
Consider `CCCCCCCCCCC[C@H](CC(=O)NCCO[C@@H]1OC(CO)[C@H](OP(=O)(O)O)C(OC(=O)C[C@@H](CCCCCCCCCCC)OC(=O)CCCCCCCCC)[C@@H]1NC(=O)C[C@@H](CCCCCCCCCCC)OC(=O)CCCCCCCCC)OC(=O)CCCCCCCCC` (some centres not stated), for which, in the assay filed under Mus musculus [1], the EC50 is 0.0005 µg/mL (≈ 0.000346 µM). The Dose in the assay filed under Oryctolagus cuniculus came out at 0.01 mg/kg. This molecule also showed a Cytotoxicity in the assay filed under Mus musculus [2] of 36%. The figures for the Cytokine induction in the assay filed under Homo sapiens [7] and in the assay filed under Homo sapiens [8] were 1.9 and 1.3, respectively.
For the molecule `CCCCCCCCCCC[C@H](CC(=O)NC(CO[C@@H]1OC(CO)[C@H](OP(=O)(O)O)C(OC(=O)C[C@@H](CCCCCCCCCCC)OC(=O)CCCCC)[C@@H]1NC(=O)C[C@@H](CCCCCCCCCCC)OC(=O)CCCCC)C(=O)O)OC(=O)CCCCC` (some centres not stated), the EC50 in the assay listed under Mus musculus [1] was over 10 µg/mL. Further, in the assay listed under Oryctolagus cuniculus, the Dose is under 0.0025 mg/kg. Further, the Response in the assay listed under Mus musculus [3] is reported as 0.9; in the assay filed under Mus musculus [4], 1.3; in the assay filed under Mus musculus [5] it was 1.1; in the assay listed under Mus musculus [6], 0.3.
Take `CCCCCCCCCCCCCC(=O)O[C@H](CCCCCCCCCCC)CC(=O)NCCO[C@@H]1OC(CO)[C@H](OP(=O)(O)O)C(OC(=O)C[C@@H](CCCCCCCCCCC)OC(=O)CCCCCCCCCCCCC)[C@@H]1NC(=O)C[C@@H](CCCCCCCCCCC)OC(=O)CCCCCCCCCCCCC` (some centres not stated): the EC50 in the assay listed under Mus musculus [1] turned out to be 0.1 µg/mL (≈ 0.062 µM). Also, in the assay listed under Oryctolagus cuniculus, the Dose was determined as 0.01 mg/kg. Moreover, the Cytotoxicity in the assay listed under Mus musculus [2] worked out at 59%. Besides, the Cytokine induction in the assay listed under Homo sapiens [7] and in the assay filed under Homo sapiens [8] was 0.3 each time.
For the molecule `CCCCCCCCCCCCCC(=O)O[C@H](CCCCCCCCCCC)CC(=O)NCCCCO[C@@H]1OC(CO)[C@H](OP(=O)(O)O)C(OC(=O)C[C@@H](CCCCCCCCCCC)OC(=O)CCCCCCCCCCCCC)[C@@H]1NC(=O)C[C@@H](CCCCCCCCCCC)OC(=O)CCCCCCCCCCCCC` (some centres not stated), the EC50 in the assay listed under Mus musculus [1] worked out at 0.051 µg/mL (≈ 0.0311 µM). Also, the Dose in the assay filed under Oryctolagus cuniculus amounted to 0.01 mg/kg. The Cytotoxicity in the assay listed under Mus musculus [2] was determined as 58%. Moreover, the Cytokine induction in the assay listed under Homo sapiens [7] stood at 0.3; in the assay filed under Homo sapiens [8], 1.
